Assay results: ChEMBL document CHEMBL3739264, “Synthesis and bio-evaluation of novel quinolino-stilbene derivatives as potential anticancer agents” (Bioorg Med Chem, 2015)
The source made the active and inactive calls. No cut-off for these calls is given here.

Legend:
MCF7 = assay: Antiproliferative activity against human MCF7 cells after 72 hrs by SRB assay; format: functional, cell-based; conditions: MCF7, 72 h
Summary of the method: (§1)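 Cells seeded at 4,000-5,000/well for 16 h, then exposed 72 h to serial dilutions of compound in DMSO; sham DMSO as 100% and TCA-treated wells as 0%. IC50 from sigmoidal dose-response curves; two biological replicates, four technical each.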

[1] = Antiproliferative activity against human 184B5 cells after 72 hrs by SRB assay; format: cell-based; conditions: 184B5, 72 h
Summary of the method: as §1, with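 “0%. Fixed in 10% TCA at 4°C for 1 h, stained with 0.4% SRB for 30 min, dye solubilised in 10 mmol Tris pH 10.5, read at 540 nm.” for “0%.”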

HeLa = assay: Antiproliferative activity against human HeLa cells after 72 hrs by SRB assay; format: functional, cell-based
Summary of the method: as §1, with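 “0%. Fixed in 10% TCA at 4°C for 1 h, stained with 0.4% SRB for 30 min, dye solubilised in 10 mmol Tris pH 10.5, read at 540 nm.” for “0%.”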

MDA-MB-468 [2] = assay: Antiproliferative activity against human MDA-MB-468 cells after 72 hrs by SRB assay; format: functional, cell-based; conditions: MDA-MB-468, 72 h
Summary of the method: as §1, with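 “0%. Fixed in 10% TCA at 4°C for 1 h, stained with 0.4% SRB for 30 min, dye solubilised in 10 mmol Tris pH 10.5, read at 540 nm.” for “0%.”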

MDA-MB-231 = assay: Antiproliferative activity against human MDA-MB-231 cells after 72 hrs by SRB assay; format: functional, cell-based; conditions: MDA-MB-231, 72 h
Summary of the method: as §1, with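 “0%. Fixed in 10% TCA at 4°C for 1 h, stained with 0.4% SRB for 30 min, dye solubilised in 10 mmol Tris pH 10.5, read at 540 nm.” for “0%.”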

Tubulin (Homo sapiens) = Tubulin (Homo sapiens) (UniProt P68371+Q9H4B7+P0DPH7+P68366+Q13509+Q71U36+P04350+Q3ZCM7+P07437+P68363+Q9BQE3+Q6PEY2+Q13885+Q9BVA1+Q9BUF5); conditions: 5 uM
MDA-MB-468 [3] = assay: Cell cycle arrest in human MDA-MB-468 cells assessed as accumulation at G0-G1 phase at 1 uM after 72 hrs by flow cytometry analysis relative to control; format: functional
Summary of the method: (§2)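 Cells seeded overnight at about 1 × 10^6 per plate, treated next morning, and harvested at set times. Fixed in 75% ethanol at -20°C for 12-24 h, then stained 1 h in PBS with 0.3% NP-40, 100 µg/ml RNase A and 100 µg/ml propidium iodide. Phase distribution read from DNA content by flow cytometry against sham-treated cells.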

MDA-MB-468 [4] = assay: Cell cycle arrest in human MDA-MB-468 cells assessed as accumulation at G2/M phase at 1 uM after 24 hrs by flow cytometry analysis relative to control; format: functional; summary of the method: as §2
MDA-MB-468 [5] = assay: Cell cycle arrest in human MDA-MB-468 cells assessed as accumulation at S phase at 1 uM after 48 hrs by flow cytometry analysis relative to control; format: functional; summary of the method: as §2
MDA-MB-468 [6] = assay: Cell cycle arrest in human MDA-MB-468 cells assessed as accumulation at sub-G1 phase at 1 uM after 48 hrs by flow cytometry analysis relative to control; format: functional; summary of the method: as §2
MDA-MB-468 [7] = assay: Cell cycle arrest in human MDA-MB-468 cells assessed as accumulation at S phase at 1 uM after 24 hrs by flow cytometry analysis relative to control; format: functional; summary of the method: as §2
MDA-MB-468 [8] = assay: Cell cycle arrest in human MDA-MB-468 cells assessed as accumulation at G0-G1 phase at 1 uM after 12 hrs by flow cytometry analysis relative to control; format: functional; summary of the method: as §2
MDA-MB-468 [9] = assay: Cell cycle arrest in human MDA-MB-468 cells assessed as accumulation at G2/M phase at 1 uM after 48 hrs by flow cytometry analysis relative to control; format: functional; summary of the method: as §2
MDA-MB-468 [10] = assay: Cell cycle arrest in human MDA-MB-468 cells assessed as accumulation at S phase at 1 uM after 72 hrs by flow cytometry analysis relative to control; format: functional; summary of the method: as §2
MDA-MB-468 [11] = assay: Cell cycle arrest in human MDA-MB-468 cells assessed as accumulation at G0-G1 phase at 1 uM after 48 hrs by flow cytometry analysis relative to control; format: functional; summary of the method: as §2
MDA-MB-468 [12] = assay: Cell cycle arrest in human MDA-MB-468 cells assessed as accumulation at G2/M phase at 1 uM after 72 hrs by flow cytometry analysis relative to control; format: functional; summary of the method: as §2
MDA-MB-468 [13] = assay: Cell cycle arrest in human MDA-MB-468 cells assessed as accumulation at G2/M phase at 1 uM after 12 hrs by flow cytometry analysis relative to control; format: functional; summary of the method: as §2
MDA-MB-468 [14] = assay: Cell cycle arrest in human MDA-MB-468 cells assessed as accumulation at sub-G1 phase at 1 uM after 72 hrs by flow cytometry analysis relative to control; format: functional; summary of the method: as §2
MDA-MB-468 [15] = assay: Cell cycle arrest in human MDA-MB-468 cells assessed as accumulation at S phase at 1 uM after 12 hrs by flow cytometry analysis relative to control; format: functional; summary of the method: as §2
MDA-MB-468 [16] = assay: Induction of DNA damage in human MDA-MB-468 cells at 1 uM after 24 hrs by immunostaining; format: functional, cell-based
Summary of the method: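 γH2A.X (phospho-Ser139) immunostaining, with HeLa at 6 µM for 24 or 48 h and MDA-MB468 at 1 µM. Cells on coverslips fixed and permeabilized in ice-cold methanol at -20°C. Blocked in 1% FBS, primary antibody 1:200 overnight at 4°C, then fluorophore-conjugated secondary 1 h. DNA counterstained with DRAQ5.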

MDA-MB-468 [17] = assay: Cell cycle arrest in human MDA-MB-468 cells assessed as accumulation at G0-G1 phase at 1 uM after 24 hrs by flow cytometry analysis relative to control; format: functional; summary of the method: as §2
MDA-MB-468 [18] = assay: Cell cycle arrest in human MDA-MB-468 cells assessed as accumulation at sub-G1 phase at 1 uM after 12 hrs by flow cytometry analysis relative to control; format: functional; summary of the method: as §2
MDA-MB-468 [19] = assay: Cell cycle arrest in human MDA-MB-468 cells assessed as accumulation at sub-G1 phase at 1 uM after 24 hrs by flow cytometry analysis relative to control; format: functional; summary of the method: as §2

Row | Structure (SMILES) | IC50 (MCF7) [µM] | IC50 (HeLa) [µM] | IC50 (MDA-MB-468 [2]) [µM] | IC50 (MDA-MB-231) [µM] | IC50 [1] [µM] | further results
1 | FC(F)(F)c1cc(/C=C\c2cc3ccc(Cl)cc3nc2Cl)cc(C(F)(F)F)c1 | 41.7 | 41.4 | > 50 | > 50 | 43 | –
2 | FC(F)(F)c1ccc(/C=C\c2cc3ccccc3nc2Cl)c(C(F)(F)F)c1 | 10.5 | 35.9 | – | 41.8 | – | –
3 | COC(=O)Nc1nc2cc(C(=O)c3cccs3)ccc2[nH]1 | – | – | – | – | – | inhibition (Tubulin (Homo sapiens)): Active
4 | COc1ccc2nc(Cl)c(/C=C/c3ccc(F)cc3)cc2c1 | 14.1 | > 50 | 14.8 | 11 | 9.74 | –
5 | FC(F)(F)c1cc(/C=C\c2cc3cc4c(cc3nc2Cl)OCO4)cc(C(F)(F)F)c1 | > 50 | > 50 | > 50 | > 50 | > 50 | –
6 | COc1ccc2nc(Cl)c(/C=C/c3ccc(C(F)(F)F)cc3)cc2c1 | 47 | > 50 | > 50 | 48.8 | 33.5 | –
7 | Fc1ccc(/C=C/c2cc3ccccc3nc2Cl)cc1 | 15.1 | > 50 | 0.12 | > 50 | 38.5 | Activity (MDA-MB-468 [3]): 16.1%; Activity (MDA-MB-468 [4]): 20.2%; Activity (MDA-MB-468 [5]): 22%; Activity (MDA-MB-468 [6]): 40.6%; Activity (MDA-MB-468 [7]): 41.7%; Activity (MDA-MB-468 [8]): 37%; Activity (MDA-MB-468 [9]): 15%; Activity (MDA-MB-468 [10]): 11.4%; Activity (MDA-MB-468 [11]): 21.8%; Activity (MDA-MB-468 [12]): 6.7%; Activity (MDA-MB-468 [13]): 21.9%; Activity (MDA-MB-468 [14]): 65%; Activity (MDA-MB-468 [15]): 34.5%; Activity (MDA-MB-468 [16]): Active; Activity (MDA-MB-468 [17]): 23.1%; Activity (MDA-MB-468 [18]): 5%; Activity (MDA-MB-468 [19]): 13.7%
8 | COc1ccc2nc(Cl)c(/C=C\c3ccc(C(F)(F)F)cc3C(F)(F)F)cc2c1 | > 50 | > 50 | > 50 | > 50 | > 50 | –
9 | CCN(CC)CCCC(C)Nc1ccnc2cc(Cl)ccc12 (stereo not drawn) [CHLOROQUINE] | – | 30 | 19.9 | 36.5 | 63.1 | –
10 | CC[C@@]1(O)C(=O)OCc2c1cc1n(c2=O)Cc2cc3ccccc3nc2-1 [CAMPTOTHECIN] | – | 0.00613 | 0.0148 | 0.00577 | 0.00496 | –
11 | FC(F)(F)c1cccc(/C=C\c2cc3cc4c(cc3nc2Cl)OCO4)c1 | 18.9 | 20.1 | > 50 | 26 | 17 | –
12 | Fc1ccc(/C=C\c2cc3ccc(Cl)cc3nc2Cl)cc1 | 16.9 | 38.6 | 10.9 | 42.6 | 26.9 | –
13 | COc1ccc2nc(Cl)c(/C=C\c3ccc(C(F)(F)F)cc3)cc2c1 | 12.4 | 16.2 | 22.7 | 22.8 | 40 | –
14 | FC(F)(F)c1cccc(/C=C/c2cc3ccccc3nc2Cl)c1 | 24.4 | 20.3 | 24 | 45 | 24.7 | –
15 | Fc1ccc(/C=C\c2cc3ccccc3nc2Cl)cc1 | 20.3 | 24.9 | 5.29 | 24 | 35.7 | –

More lines, main results first:

Row | IC50 (MCF7) [µM] | IC50 (HeLa) [µM] | IC50 (MDA-MB-468 [2]) [µM] | IC50 (MDA-MB-231) [µM] | Structure (SMILES) | IC50 [1] [µM] | further results
16 | 8.97 | 9.67 | 15.2 | 11.4 | COc1ccc2nc(Cl)c(/C=C\c3ccc(F)cc3)cc2c1 | 19.2 | –
17 | 2.78 | 3.03 | 3.91 | 3.28 | COc1ccc2nc(Cl)c(/C=C\c3cccc(C(F)(F)F)c3)cc2c1 | 5.58 | –
18 | 7.46 | 6.78 | 10.5 | 10.1 | FC(F)(F)c1cc(/C=C\c2cc3ccccc3nc2Cl)cc(C(F)(F)F)c1 | 13.7 | –
19 | 4.7 | 4.14 | 5.79 | 4.47 | COc1ccc2nc(Cl)c(/C=C\c3cc(C(F)(F)F)cc(C(F)(F)F)c3)cc2c1 | 7.97 | –
20 | – | 0.00229 | 0.00387 | 0.00256 | CC(=O)O[C@H]1C(=O)[C@@]2(C)[C@H]([C@H](OC(=O)c3ccccc3)[C@]3(O)C[C@H](OC(=O)[C@H](O)[C@@H](NC(=O)c4ccccc4)c4ccccc4)C(C)=C1C3(C)C)[C@]1(OC(C)=O)CO[C@@H]1C[C@@H]2O [PACLITAXEL] | 0.00232 | –
21 | 4.47 | 2.6 | 4.98 | 2.77 | COc1ccc2nc(Cl)c(/C=C\c3ccccc3C(F)(F)F)cc2c1 | 5.31 | –
22 | 4.26 | 4.22 | 7.38 | 5.36 | FC(F)(F)c1ccc(/C=C\c2cc3ccccc3nc2Cl)cc1 | 7.94 | –
23 | 6.45 | 12.6 | 16.1 | 13.6 | FC(F)(F)c1ccc(/C=C\c2cc3ccc(Cl)cc3nc2Cl)cc1 | 26.4 | –
